# PME-1 primary: PME-1 (human) inhibition | Q9Y570 | hit rate 0.53% among 320,000 | inhibition, % at 5.9 µM | recombinant PME-1, FP-Rh probe fluorescence polarization;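 active = inhibition above the campaign mean of all compounds plus 3 SD, cut at about 26% in these data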;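 note: competitive labeling of PME-1 active site by serine hydrolase directed probe; 0% = PME-1 with DMSO and 100% = wells lacking PME-1 enzyme; inhibitors block probe labeling so polarization falls and inhibition rises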
# Target sequence (Q9Y570 whole entry, looked up): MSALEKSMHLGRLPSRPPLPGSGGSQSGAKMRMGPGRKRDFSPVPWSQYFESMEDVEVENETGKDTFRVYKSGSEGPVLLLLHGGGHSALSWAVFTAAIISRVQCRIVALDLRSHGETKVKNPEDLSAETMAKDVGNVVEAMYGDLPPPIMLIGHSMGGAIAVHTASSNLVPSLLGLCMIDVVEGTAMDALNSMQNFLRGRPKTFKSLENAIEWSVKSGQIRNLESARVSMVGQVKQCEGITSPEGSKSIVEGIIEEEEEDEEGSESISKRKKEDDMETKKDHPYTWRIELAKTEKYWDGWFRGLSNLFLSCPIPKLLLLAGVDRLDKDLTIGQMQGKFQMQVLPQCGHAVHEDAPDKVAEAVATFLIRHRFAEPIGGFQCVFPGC
# SIAE inh: inhibitors of human sialic acid acetylesterase SIAE | AID 1053197 | hit rate 0.69% among 370,000 | SIAE FP-Rh probe binding, fluorescence polarization | Q9HAT2 | inhibition, % at 9.66 µM;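 active = inhibition above a cutoff: mean of compounds within the control limits plus 3 SD of those, cut at about 17% in these data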;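 note: 0% = plate median of compound wells and 100% = probe without SIAE protein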
# HTRA1 inhibitor: blocks human HTRA1 serine peptidase. recombinant HTRA1, FP-rhodamine activity-based probe, fluorescence polarization. inhibition, % at 5.96 µM. hit rate 0.5% among 340,000. Q92743; in the data active = inhibition above about 36%;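 note: 0% = enzyme with DMSO and 100% = wells lacking enzyme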
# TCR CD3 inh: human TCR-CD3 binding inhibition | TAMRA-labeled TCR probe fluorescence, biochemical | inhibition, % at 9.4 µM | hit rate 0.37% among 360,000; in the data active = inhibition above about 19%;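 note: recombinant mutant TCR 2C K166C tagged with TAMRA read by polarization; 0% = receptor in buffer alone and 100% = receptor with positive control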
# Fam108B inh: counter-screen for RBBP9 inhibitors: inhibitors of mouse Fam108B; inhibition, % at 9.51 µM; recombinant Fam108B, FP-Rh probe fluorescence polarization; AID 1947; hit rate 0.33% among 300,000;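 active = inhibition above the screen mean inhibition plus 3 SD, computed separately per campaign, cut at about 18% in these data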;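 note: inhibitors lower polarization as less probe binds the enzyme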
# mABHD4 FP: ABHD4 (mouse) inhibition, primary FP screen; purified mABHD4, FP-Rh probe fluorescence polarization; hit rate 0.54% among 370,000; Q8VD66; inhibition, % at 8.92 µM;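 active = inhibition exceeding the mean over every tested compound plus 3 SD, cut at about 30% in these data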;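 note: 0% = plate median of compound wells and 100% = S159A mutant with DMSO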
#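 Material: mouse ABHD4 enzyme, wild type; Benchmarks: S159A mutant high control, sample median low control; Buffer or medium: HEPES pH 7.0, NaCl, Pluronic buffer; Signal: fluorescence polarization; Read-out: percent inhibition of probe binding, normalized to plate controls; Timing: pre-incubation 45 min, probe exposure 60 min, at 25 °C; Dosing: 8.92 µM, single dose.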
# Fam108b confirm: Fam108b (mouse) hydrolase inhibition, confirmation assay. shares compounds with Fam108B inh. recombinant Fam108b, FP-Rh probe fluorescence polarization. inhibition, % at 9.51 µM. hit rate 44% among 930. AID 1978;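 active = inhibition above a limit from the primary screen, the mean over all compounds plus 3 SD, cut at about 19% in these data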;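 note: 0% = median of active Fam108b wells and 100% = catalytically dead S170A mutant; inhibitors free the probe so polarization falls as inhibition rises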
# Fam108b ABPP HTS: inhibits mouse Fam108b in gel-based ABPP; recombinant Fam108b, fluorophosphonate probe; shares compounds with Fam108B inh; hit rate 44% among 260; AID 588649; inhibition, % at 20 µM; in the data active = inhibition above about 40%
# * marks the source's active call; other numbers are inactive results; / = not tested or not shown. Rows were chosen to be rich in hits. Some 1.8% of all compounds tested hit in one or more screens of this group.
SMILES,PME-1 primary,SIAE inh,HTRA1 inhibitor,TCR CD3 inh,Fam108B inh,mABHD4 FP,Fam108b confirm,others
CCOc1ccc(/C=N/NC(=O)c2cc(-c3ccco3)nc3ccccc23)cc1,-14.3,1.1,-19.9,14.3,-10.9,-11.8,/,
COC(=O)N/N=C/c1cc(N=Nc2ccccc2Cl)ccc1O,-2.1,-11.9,4.8,16.9,22.3*,1.8,-2.9,
CC(C)=CC(=O)OCc1csc(CC(=O)Nc2ccccc2C)n1,-6.8,-2.0,-1.9,-2.5,1.0,5.0,/,
c1ccc(-c2ccc3ccccc3n2)cc1,-6.1,-4.8,-0.8,-5.7,0.8,-13.6,/,
Cc1cccnc1Nc1nc(-c2ccccn2)cs1,12.0,-7.1,7.2,-1.8,3.4,2.0,/,
CCOC(=O)c1c(C)nc2sccn12,-1.6,3.8,-1.8,7.1,1.6,-0.3,/,
O=C(c1cc([N+](=O)[O-])ccc1N1CCCCC1)N1CCCCC1,0.5,3.3,4.5,1.5,38.5*,-1.0,-9.9,
COc1cc([C@@H]2Oc3cc(C4Oc5cc(O)cc(O)c5C(=O)[C@H]4O)ccc3O[C@H]2CO)ccc1O (some centres not stated),-0.8,/,17.0,/,8.1,/,/,
NC(=Nc1cccc(F)c1)NC(=O)OCc1ccccc1,/,-4.5,/,/,/,-0.1,/,
Oc1c(Br)cc(/C=N/Nc2ccc(Cl)nn2)cc1Br,12.1,-11.4,28.2,2.0,25.7*,25.3,-12.7,
O=C1c2ccccc2C(=O)N1OS(=O)(=O)c1ccccc1,-2.3,/,/,/,28.7*,/,-18.1,
O=C(NC(=S)Nc1cccc(S(=O)(=O)NC2=NCCC2)c1)c1cc(-c2ccco2)nc2ccccc12,5.2,-0.1,4.2,16.6,0.2,7.8,/,
COc1ccc(-c2csc3nc(-c4ccccc4F)oc(=O)c23)cc1,12.3,-4.0,-16.5,0.6,50.2*,-1.9,36.5*,Fam108b ABPP HTS=60.0*
CC(=O)c1cc(O)c2ccccc2c1O,39.2*,-2.6,31.5,0.8,31.2*,38.6*,17.6,
O=C(NCc1ccccn1)[C@@H]1CCCN1C(=O)[C@@H]1CCCN1C(=O)c1ccc(Cl)cc1,/,5.5,/,-13.4,/,3.2,/,
Brc1csc(C=NNc2nc3ccccc3s2)c1,/,/,/,/,/,/,/,Fam108b ABPP HTS=70.0*
O=C1C(Cl)=C(N2CCN(c3ccccc3[N+](=O)[O-])CC2)C(=O)c2ccccc21,25.2,12.7,25.0,-3.0,29.9*,26.0,32.3*,Fam108b ABPP HTS=5.0
Oc1c(Br)cc(/C=N/Nc2nncc3ccccc23)cc1Br,4.8,/,/,/,19.2*,/,22.7*,
COc1ccc(CN=Cc2[nH]c3ccc(Br)c(Cl)c3c2O)cc1,13.9,-2.9,-9.1,8.7,18.8*,7.2,11.9,
Cc1cnc(C(=O)OCC(=O)Nc2cccc3ccccc23)cn1,/,-2.3,-6.6,0.4,/,3.1,/,
CC[C@]12c3[nH]c4cc(-c5ccco5)ccc4c3CCN1C(=O)[C@@H](CC(=O)NCc1cccc(C(F)(F)F)c1)C[C@@H]2C(=O)N1CCN(C(=O)c2ccco2)CC1,/,3.0,-4.5,-6.0,/,1.2,/,
CCCc1cc(SCC(=O)Nc2c(C)n(C)n(-c3ccccc3)c2=O)n2c(nc3ccccc32)c1C#N,-8.0,-1.0,/,3.4,24.0*,0.4,22.6*,
COc1ccc(C)cc1N,/,-4.4,/,-3.8,/,-4.0,/,
CC(=NNC(=O)c1cccc(Cl)c1)C1C(=O)c2ccccc2C1=O,/,/,/,/,/,/,/,Fam108b ABPP HTS=0.0
COc1cc(/C=N/Nc2nc3ccccc3s2)cc([N+](=O)[O-])c1O,62.5*,-7.3,13.6,-5.3,21.4*,22.9,12.3,
SMILES,PME-1 primary,SIAE inh,HTRA1 inhibitor,TCR CD3 inh,Fam108B inh,mABHD4 FP,Fam108b confirm,others
COC1=CC(=O)C(O)=C(CCCCCCCC=CCCCCCCCC2=C(O)C(=O)C=C(OC)C2=O)C1=O,/,/,/,/,/,/,/,Fam108b ABPP HTS=35.0
Nc1ccc2oc(-c3ccccc3Cl)nc2c1,2.5,-0.7,2.3,2.3,3.5,5.7,/,
COc1ccc(S[C@]2(C(=O)N3CCOCC3)CC(=O)N(c3ccc(Cl)cc3)[C@@H]2c2ccc(OC)cc2)cc1,/,-5.2,/,/,/,-15.5,/,
Cc1ccc(SC2=C(Sc3ccc(C)cc3)C(=O)c3ccccc3C2=O)cc1,8.1,4.0,11.2,4.0,22.1*,14.5,10.8,
Nc1nn2c(-c3ccccc3)cc(=O)[nH]c2c1N=Nc1ccc(O)cc1,17.4,-1.9,19.9,-0.6,20.8*,18.1,16.7,
CC(C)C(NS(=O)(=O)c1cccs1)C(=O)N1CCC(C(N)=O)CC1 (configuration not stated),-5.1,-2.8,5.0,6.0,/,-0.1,/,
